According to ChEMBL document CHEMBL3352570, “ST7612AA1, a thioacetate-ω(γ-lactam carboxamide) derivative selected from a novel generation of oral HDAC inhibitors” (J Med Chem, 2014):
One block for each compound: values may come before it. The source made the active and inactive calls. The calls are words filed in the database; no cut-off is given here.

Key:
[1] = tested on: NCI-H460; assay: Cytotoxicity against human NCI-H460 cells after 24 hrs by SRB assay; type: functional, cell-based; settings: NCI-H460, 24 h
Method in brief: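 NCI-H460 cells were grown in RPMI-1640 with L-glutamine, 10% heat-inactivated FCS and 50 μg/mL gentamicin. Cells were seeded at about 10% confluence and allowed to recover for 24 h. They were exposed to varying concentrations for 24 h, washed, then cultured a further 48 h. Surviving cells were measured by SRB. IC50 is the 50% reduction in cell number versus vehicle, from dose–response curve fitting; means of at least three experiments.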

[2] = target: T1, Histone deacetylase 3 (Homo sapiens, UniProt O15379); assay: Inhibition of HDAC3 (unknown origin) using fluorogenic tetrapeptide RHKK(Ac) substrate by fluorescence assay
[3] = target: T2, Histone deacetylase 1 (Homo sapiens, UniProt Q13547); assay: Inhibition of HDAC1 (unknown origin) using fluorogenic tetrapeptide RHKK(Ac) substrate at <50 uM by fluorescence assay
Method in brief: (§1)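 Fluorogenic assay with the tetrapeptide RHKK(Ac) substrate (p53 residues 379–382) at 50 μM.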

[4] = target: T3, Histone deacetylase 11 (Homo sapiens, UniProt Q96DB2); assay: Inhibition of HDAC11 (unknown origin) using fluorogenic tetrapeptide RHKK(Ac) substrate by fluorescence assay
T3 sequence (Q96DB2 whole entry): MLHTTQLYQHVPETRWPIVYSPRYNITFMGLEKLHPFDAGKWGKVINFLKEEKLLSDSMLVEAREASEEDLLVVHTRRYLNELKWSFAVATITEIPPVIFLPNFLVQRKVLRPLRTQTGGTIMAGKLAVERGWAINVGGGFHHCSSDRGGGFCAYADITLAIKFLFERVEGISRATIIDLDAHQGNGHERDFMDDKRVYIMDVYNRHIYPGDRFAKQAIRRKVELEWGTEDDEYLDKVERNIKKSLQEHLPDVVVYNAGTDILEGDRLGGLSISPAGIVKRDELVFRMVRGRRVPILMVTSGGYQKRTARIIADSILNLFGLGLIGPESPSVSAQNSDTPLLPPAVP

[5] = target: T4, Polyamine deacetylase HDAC10 (Homo sapiens) (UniProt Q969S8); assay: Inhibition of HDAC10 (unknown origin) using fluorogenic tetrapeptide RHKK(Ac) substrate at <50 uM by fluorescence assay; method in brief: as §1
T4 sequence (whole entry): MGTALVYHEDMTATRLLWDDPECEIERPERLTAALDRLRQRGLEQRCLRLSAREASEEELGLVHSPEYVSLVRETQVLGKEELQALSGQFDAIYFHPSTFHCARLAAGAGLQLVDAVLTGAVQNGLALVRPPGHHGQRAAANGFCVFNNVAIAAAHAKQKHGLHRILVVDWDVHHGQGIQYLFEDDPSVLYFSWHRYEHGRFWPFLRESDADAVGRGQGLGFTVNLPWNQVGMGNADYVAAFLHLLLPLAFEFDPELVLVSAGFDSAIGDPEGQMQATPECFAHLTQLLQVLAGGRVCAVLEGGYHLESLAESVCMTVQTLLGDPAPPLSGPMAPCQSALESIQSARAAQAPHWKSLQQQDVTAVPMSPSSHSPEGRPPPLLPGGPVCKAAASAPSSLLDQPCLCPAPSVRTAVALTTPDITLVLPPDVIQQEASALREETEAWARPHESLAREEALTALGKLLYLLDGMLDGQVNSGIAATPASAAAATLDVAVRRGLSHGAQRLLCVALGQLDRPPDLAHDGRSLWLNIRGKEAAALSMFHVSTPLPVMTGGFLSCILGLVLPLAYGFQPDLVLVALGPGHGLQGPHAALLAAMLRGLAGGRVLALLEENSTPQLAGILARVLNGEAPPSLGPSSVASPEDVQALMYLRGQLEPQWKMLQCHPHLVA

[6] = target: T5, Histone deacetylase 8 (Homo sapiens) (UniProt Q9BY41); assay: Inhibition of HDAC8 (unknown origin) using fluorogenic tetrapeptide RHK(Ac)K(Ac) substrate at <50 uM by fluorescence assay
T5 sequence (whole entry): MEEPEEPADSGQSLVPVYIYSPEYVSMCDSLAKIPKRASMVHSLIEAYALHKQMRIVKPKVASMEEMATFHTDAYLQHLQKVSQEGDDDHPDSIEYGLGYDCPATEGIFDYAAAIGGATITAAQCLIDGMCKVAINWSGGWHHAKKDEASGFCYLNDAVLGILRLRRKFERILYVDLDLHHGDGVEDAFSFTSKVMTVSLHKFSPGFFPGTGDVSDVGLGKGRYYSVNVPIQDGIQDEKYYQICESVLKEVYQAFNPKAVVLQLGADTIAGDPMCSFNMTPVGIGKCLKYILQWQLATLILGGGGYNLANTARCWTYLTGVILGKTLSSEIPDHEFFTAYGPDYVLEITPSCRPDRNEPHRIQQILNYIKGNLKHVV
Method in brief: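 The HDAC8 assay used the diacetylated fluorogenic substrate RHK(Ac)K(Ac) at 50 μM.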

[7] = target: T6, Protein deacetylase HDAC6 (Homo sapiens, UniProt Q9UBN7); assay: Inhibition of HDAC6 (unknown origin) using fluorogenic tetrapeptide RHKK(Ac) substrate by fluorescence assay
T6 sequence (Q9UBN7 whole entry): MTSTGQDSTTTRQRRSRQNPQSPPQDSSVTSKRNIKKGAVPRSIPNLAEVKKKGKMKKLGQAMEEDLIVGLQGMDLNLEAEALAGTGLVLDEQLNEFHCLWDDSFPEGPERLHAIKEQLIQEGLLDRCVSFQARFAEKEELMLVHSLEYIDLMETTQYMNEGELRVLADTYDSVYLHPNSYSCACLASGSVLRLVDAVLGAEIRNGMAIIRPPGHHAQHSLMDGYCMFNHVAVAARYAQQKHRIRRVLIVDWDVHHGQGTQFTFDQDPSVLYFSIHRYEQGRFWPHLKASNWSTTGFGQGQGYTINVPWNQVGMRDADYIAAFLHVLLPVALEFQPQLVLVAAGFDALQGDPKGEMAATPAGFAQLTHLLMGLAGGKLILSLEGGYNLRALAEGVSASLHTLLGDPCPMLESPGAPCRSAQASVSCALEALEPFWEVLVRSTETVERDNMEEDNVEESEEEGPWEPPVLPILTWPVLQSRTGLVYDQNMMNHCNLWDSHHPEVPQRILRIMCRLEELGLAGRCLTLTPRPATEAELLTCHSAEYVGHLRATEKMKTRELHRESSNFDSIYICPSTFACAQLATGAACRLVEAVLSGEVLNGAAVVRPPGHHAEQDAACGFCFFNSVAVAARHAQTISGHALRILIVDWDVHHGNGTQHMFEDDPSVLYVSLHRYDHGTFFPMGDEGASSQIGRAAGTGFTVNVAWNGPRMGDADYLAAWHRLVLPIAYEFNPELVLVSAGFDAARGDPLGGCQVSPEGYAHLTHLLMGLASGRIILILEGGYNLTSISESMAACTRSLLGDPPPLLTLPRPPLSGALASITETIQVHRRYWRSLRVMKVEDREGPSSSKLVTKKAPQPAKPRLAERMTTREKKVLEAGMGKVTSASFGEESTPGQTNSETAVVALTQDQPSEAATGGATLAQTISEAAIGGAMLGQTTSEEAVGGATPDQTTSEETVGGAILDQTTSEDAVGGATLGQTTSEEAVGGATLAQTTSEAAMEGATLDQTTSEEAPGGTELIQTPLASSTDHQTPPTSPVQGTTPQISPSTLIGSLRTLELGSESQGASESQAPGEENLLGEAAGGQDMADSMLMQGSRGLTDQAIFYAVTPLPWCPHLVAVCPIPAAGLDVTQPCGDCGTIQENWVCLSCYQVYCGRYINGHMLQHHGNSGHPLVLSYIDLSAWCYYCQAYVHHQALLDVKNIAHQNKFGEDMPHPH

[8] = target: Histone deacetylase 2 (Homo sapiens, UniProt Q92769); assay: Inhibition of HDAC2 (unknown origin) using fluorogenic tetrapeptide RHKK(Ac) substrate at <50 uM by fluorescence assay; method in brief: as §1
[9] = target: T7, Histone deacetylase 8 (Homo sapiens, UniProt Q9BY41); assay: Inhibition of HDAC8 (unknown origin) using fluorogenic tetrapeptide RHK(Ac)K(Ac) substrate by fluorescence assay
T7 sequence (Q9BY41 whole entry): T5 sequence (whole entry)

[10] = target: T8, Polyamine deacetylase HDAC10 (Homo sapiens, UniProt Q969S8); assay: Inhibition of HDAC10 (unknown origin) using fluorogenic tetrapeptide RHKK(Ac) substrate by fluorescence assay
T8 sequence (Q969S8 whole entry): T4 sequence (whole entry)

[11] = target: T2, Histone deacetylase 1; assay: Inhibition of HDAC1 (unknown origin) using fluorogenic tetrapeptide RHKK(Ac) substrate by fluorescence assay
[12] = Solubility of the compound in water; type: physicochemical
[13] = target: T1, Histone deacetylase 3; assay: Inhibition of HDAC3 (unknown origin) using fluorogenic tetrapeptide RHKK(Ac) substrate at <50 uM by fluorescence assay; method in brief: as §1

T1 sequence (O15379 whole entry): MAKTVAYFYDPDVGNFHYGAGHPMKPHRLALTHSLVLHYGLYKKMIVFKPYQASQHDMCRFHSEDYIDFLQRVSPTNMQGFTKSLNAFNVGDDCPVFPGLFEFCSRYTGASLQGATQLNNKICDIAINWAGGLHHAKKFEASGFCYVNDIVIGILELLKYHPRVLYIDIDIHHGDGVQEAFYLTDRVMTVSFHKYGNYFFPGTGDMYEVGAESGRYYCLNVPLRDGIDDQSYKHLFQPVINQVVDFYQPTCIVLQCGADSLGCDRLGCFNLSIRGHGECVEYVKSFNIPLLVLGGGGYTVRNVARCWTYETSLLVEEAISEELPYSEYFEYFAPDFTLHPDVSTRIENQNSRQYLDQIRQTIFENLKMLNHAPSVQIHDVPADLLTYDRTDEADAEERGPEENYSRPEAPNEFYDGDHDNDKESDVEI
T2 sequence (Q13547 whole entry, the tested form may be a part): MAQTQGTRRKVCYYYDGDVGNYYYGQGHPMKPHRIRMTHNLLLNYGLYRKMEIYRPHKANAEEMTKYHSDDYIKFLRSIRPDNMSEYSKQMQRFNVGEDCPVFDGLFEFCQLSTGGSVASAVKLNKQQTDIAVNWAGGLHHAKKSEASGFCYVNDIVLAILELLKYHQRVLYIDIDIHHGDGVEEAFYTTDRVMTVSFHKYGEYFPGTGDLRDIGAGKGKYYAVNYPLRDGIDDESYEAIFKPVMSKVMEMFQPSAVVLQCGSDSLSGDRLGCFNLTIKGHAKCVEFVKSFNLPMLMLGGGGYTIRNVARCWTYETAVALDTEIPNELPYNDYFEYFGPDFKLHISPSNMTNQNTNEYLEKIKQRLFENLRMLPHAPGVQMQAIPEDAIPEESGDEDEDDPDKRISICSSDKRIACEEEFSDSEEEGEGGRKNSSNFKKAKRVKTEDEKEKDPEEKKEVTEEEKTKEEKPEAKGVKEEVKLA
Chain of Histone deacetylase 2 (Q92769 whole entry): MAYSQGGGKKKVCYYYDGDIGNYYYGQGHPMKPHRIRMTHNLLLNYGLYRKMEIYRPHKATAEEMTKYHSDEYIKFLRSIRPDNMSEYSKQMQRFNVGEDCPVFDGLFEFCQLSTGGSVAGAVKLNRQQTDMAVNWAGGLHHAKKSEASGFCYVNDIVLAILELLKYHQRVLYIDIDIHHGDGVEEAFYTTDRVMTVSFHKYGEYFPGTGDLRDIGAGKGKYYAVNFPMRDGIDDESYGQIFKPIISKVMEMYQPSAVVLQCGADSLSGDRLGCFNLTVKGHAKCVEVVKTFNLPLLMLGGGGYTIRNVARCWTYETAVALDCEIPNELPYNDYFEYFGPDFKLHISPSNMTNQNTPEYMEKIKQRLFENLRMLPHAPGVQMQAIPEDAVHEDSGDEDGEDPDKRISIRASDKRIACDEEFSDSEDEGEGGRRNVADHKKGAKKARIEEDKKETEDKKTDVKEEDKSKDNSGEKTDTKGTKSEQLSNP

Compound: CC(=O)SCCCCC[C@H](NC(=O)[C@H]1CCC(=O)N1)C(=O)Nc1cccc(C(F)(F)F)c1
- IC50 [1]: 0.03 µM

- IC50 [2]: 17.1 µM
- inhibition [3]: inactive
- IC50 [4]: 14.2 µM
- inhibition [5]: inactive
- inhibition [6]: inactive
- IC50 [7]: 9.38 µM
- inhibition [8]: inactive
Compound: O=C1CCC[C@@H](C(=O)N[C@H](CCCCCS)C(=O)Nc2ccccc2)N1

Compound: CC(=O)SCCCCC[C@H](NC(=O)[C@H]1CCC(=O)N1)C(=O)Nc1cccc(C)c1
- IC50 [1]: 0.04 µM

- IC50 [2]: 6.33 µM
- IC50 [4]: 0.293 µM
- IC50 [9]: 2.23 µM
- IC50 [10]: 6 µM
- IC50 [11]: 2.9 µM
- IC50 [7]: 0.582 µM
- inhibition [8]: inactive
Compound: O=C1CCC[C@@H](C(=O)N[C@@H](CCCCCS)C(=O)N2CCc3ccccc3C2)N1

- solubility [12]: > 1000 µg/mL
Compound: CC(C)C(=O)SCCCCCCC(=O)Nc1ccccc1

- solubility [12]: > 1000 µg/mL
Compound: CC(=O)SCCCCCCC(=O)Nc1ccccc1

- inhibition [3]: inactive
- IC50 [4]: 30.7 µM
- inhibition [13]: inactive
- IC50 [9]: 44 µM
- IC50 [10]: 5.21 µM
- IC50 [7]: 1.12 µM
- inhibition [8]: inactive
Compound: CC(C)(C)OC(=O)N[C@@H](CCCCCS)C(=O)NC1CCCC1

Compound: CC(=O)SCCCCC[C@H](NC(=O)[C@@H]1CCCC(=O)N1)C(=O)Nc1cccc(C)c1
- IC50 [1]: 0.06 µM

Compound: O=C1CCC[C@@H](C(=O)N[C@@H](CCCCCSSCCCCC[C@H](NC(=O)[C@@H]2CCCC(=O)N2)C(=O)Nc2ccccc2)C(=O)Nc2ccccc2)N1
- IC50 [1]: 5.4 µM
